What was measured:
[1] = system: A549; assay: Antiproliferative activity against human A549 cells assessed as reduction in cell viability after 24 hrs by MTT assay; assay type: functional, cell-based; settings: A549, 24 h
Summary of the method: (§1)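 Cells seeded at 5.5 × 10⁴ cells/mL in 96-well plates and grown 24 h before exposure to graded compound concentrations. Viability read by MTT after 24 h. A549, MCF-7 and MDA-MB-468 were kept in DMEM with 10% FBS under 5% CO₂; HL60 and U937 in RPMI 1640 with 10% FBS. IC50 taken as mean of triplicate tests.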

[2] = system: MCF7; assay: Antiproliferative activity against human MCF-7 cells assessed as reduction in cell viability after 24 hrs by MTT assay; assay type: functional, cell-based; settings: MCF7, 24 h; summary of the method: as §1
[3] = system: MDA-MB-468; assay: Antiproliferative activity against human MDA-MB-468 cells assessed as reduction in cell viability after 24 hrs by MTT assay; assay type: functional, cell-based; settings: MDA-MB-468, 24 h; summary of the method: as §1
[4] = system: U-937; assay: Antiproliferative activity against human U937 cells assessed as reduction in cell viability after 24 hrs by MTT assay; assay type: functional, cell-based; settings: U-937, 24 h; summary of the method: as §1
[5] = system: HL-60; assay: Antiproliferative activity against human HL60 cells assessed as reduction in cell viability after 24 hrs by MTT assay; assay type: functional, cell-based; settings: HL-60, 24 h; summary of the method: as §1
[6] = biological target: T1, Serine/threonine-protein kinase ULK1 (Homo sapiens) (UniProt O75385); assay: Inhibition of recombinant human ULK1 at 10 uM preincubated for 60 mins followed by substrate addition and measured after 30 mins by ADP-glo assay; settings: time 90.0 min
T1 sequence (whole entry): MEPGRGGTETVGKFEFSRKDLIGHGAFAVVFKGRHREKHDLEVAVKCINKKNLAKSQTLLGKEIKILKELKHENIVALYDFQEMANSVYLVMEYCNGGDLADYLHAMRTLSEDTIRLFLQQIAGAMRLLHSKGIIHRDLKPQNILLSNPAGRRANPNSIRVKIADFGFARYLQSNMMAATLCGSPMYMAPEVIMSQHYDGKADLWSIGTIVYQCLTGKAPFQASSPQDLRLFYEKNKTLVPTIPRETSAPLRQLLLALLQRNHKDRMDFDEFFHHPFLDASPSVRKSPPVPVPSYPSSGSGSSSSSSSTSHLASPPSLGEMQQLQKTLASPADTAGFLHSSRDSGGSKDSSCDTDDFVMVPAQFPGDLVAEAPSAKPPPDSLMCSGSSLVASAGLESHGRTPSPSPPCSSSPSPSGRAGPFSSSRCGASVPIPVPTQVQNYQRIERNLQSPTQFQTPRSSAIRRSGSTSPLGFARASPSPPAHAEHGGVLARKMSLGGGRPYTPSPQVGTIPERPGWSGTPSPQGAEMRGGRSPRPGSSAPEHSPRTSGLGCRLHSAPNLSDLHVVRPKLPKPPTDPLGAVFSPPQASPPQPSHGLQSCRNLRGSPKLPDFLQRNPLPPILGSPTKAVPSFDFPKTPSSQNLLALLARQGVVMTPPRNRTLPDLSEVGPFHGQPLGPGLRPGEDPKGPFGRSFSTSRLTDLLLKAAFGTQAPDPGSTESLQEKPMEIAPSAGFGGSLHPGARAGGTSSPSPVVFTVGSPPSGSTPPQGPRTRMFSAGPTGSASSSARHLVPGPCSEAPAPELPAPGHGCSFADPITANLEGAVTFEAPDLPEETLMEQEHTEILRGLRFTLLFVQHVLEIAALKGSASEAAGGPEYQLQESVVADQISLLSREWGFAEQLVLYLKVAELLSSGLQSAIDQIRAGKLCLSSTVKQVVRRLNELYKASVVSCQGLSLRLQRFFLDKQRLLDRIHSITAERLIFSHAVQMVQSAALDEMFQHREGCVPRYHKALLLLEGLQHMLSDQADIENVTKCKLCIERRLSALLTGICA
Summary of the method: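 Recombinant ULK1 activity was measured by ADP-Glo luminescence of ADP formed, in 40 mM Tris pH 7.5, 20 mM MgCl₂, 0.1 mg/ml BSA and […]. After the kinase reaction, plates were mixed 2 min and held 40 min at room temperature. Detection reagent was then added for 30 min at room temperature before luminescence was read.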

| Structure (SMILES) | IC50 [1] [µM] | IC50 [2] [µM] | IC50 [3] [µM] | IC50 [4] [µM] | IC50 [5] [µM] | inhibition [6] [%] |
| --- | --- | --- | --- | --- | --- | --- |
| Cc1cccc(Nc2ncc(Br)c(Oc3ccc(Br)cc3)n2)c1 | 10.3 | 19.1 | 31.3 | 18.6 | 14.7 | 25.7 |
| COc1cc(Nc2nccc(NCCCN)n2)cc(OC)c1OC | 29.7 | > 50 | 45.8 | > 50 | > 50 | 17.7 |
| CCN(CC)CCNc1ccnc(Nc2cc(OC)c(OC)c(OC)c2)n1 | 46.4 | > 50 | > 50 | > 50 | > 50 | 13.4 |
| CNC(=O)c1ccccc1Oc1nc(Nc2ccc3c(c2)OCO3)ncc1Br | > 50 | > 50 | > 50 | > 50 | > 50 | 22.2 |
| CCOc1ccccc1Oc1nc(Nc2cccc(C)c2)ncc1Br | 20.3 | 39.1 | 31.4 | 38.6 | 34.7 | 75.7 |
| CNC(=O)c1ccccc1Oc1nc(Nc2ccccc2F)ncc1Br | 35.5 | > 50 | > 50 | > 50 | > 50 | 27.4 |
| CNC(=O)c1ccccc1Oc1nc(Nc2ccccc2OC)ncc1Br | 40.5 | > 50 | > 50 | 52.1 | > 50 | 19.2 |
| COc1cc(Nc2ncc(I)c(NCCCN)n2)cc(OC)c1OC | 39.6 | > 50 | > 50 | 39.9 | 43.4 | 32.3 |
| Cc1cccc(Nc2ncc(Br)c(Oc3ccc(OCc4ccccc4)cc3)n2)c1 | 48.7 | > 50 | > 50 | > 50 | > 50 | 16.3 |
| CNC(=O)c1ccccc1Oc1nc(Nc2cccc(Br)c2)ncc1Br | 10.6 | 42.5 | 31.9 | 49 | 38.7 | 62.7 |
| CNC(=O)c1ccccc1Oc1nc(Nc2cccc(C)c2)ncc1Br | 6.1 | 16.6 | 18.6 | 15.9 | 16.2 | 73.7 |
| CNC(=O)c1ccccc1Oc1nc(Nc2ccc(Cl)cc2F)ncc1Br | 38.1 | > 50 | > 50 | > 50 | > 50 | 17.8 |
| CNC(=O)c1ccccc1Oc1nc(Nc2cccc(OC)c2)ncc1Br | 6.23 | 18.2 | 17.8 | 24.3 | 16.2 | 50.5 |
| O=[N+]([O-])c1ccc(Oc2nc(Nc3ccc(Cl)cc3)ncc2Br)c(F)c1 | 37.6 | > 50 | > 50 | 43.1 | > 50 | 15.7 |
| CNC(=O)c1ccccc1Oc1nc(Nc2ccc(C)cc2C)ncc1Br | 27.3 | 44.7 | 40.7 | 49.6 | 32.3 | 38.2 |

Further lines, results first:

| IC50 [1] [µM] | IC50 [2] [µM] | IC50 [3] [µM] | IC50 [4] [µM] | IC50 [5] [µM] | inhibition [6] [%] | Structure (SMILES) |
| --- | --- | --- | --- | --- | --- | --- |
| 6.78 | 26.2 | 18.4 | 25.1 | 18.9 | – | CNC(=O)c1ccccc1Oc1nc(Nc2cc(OC)c(OC)c(OC)c2)ncc1Br |
| 23.5 | > 50 | 36.6 | > 50 | 39.7 | 40.1 | CNC(=O)c1ccccc1Oc1nc(Nc2ccc(Br)cc2)ncc1Br |
| 51 | > 50 | > 50 | > 50 | > 50 | 12.5 | O=[N+]([O-])c1ccc(Oc2nc(Nc3ccc(Br)cc3)ncc2Br)c(F)c1 |
| > 50 | > 50 | > 50 | > 50 | > 50 | 21.6 | CNC(=O)c1ccccc1Oc1nc(Nc2ccc(C(F)(F)F)cc2)ncc1Br |
| 16.9 | 32.7 | 32.3 | 22 | 21.6 | 44.9 | CCN(CC)CCNc1nc(Nc2cc(OC)c(OC)c(OC)c2)ncc1I |
| 43.9 | > 50 | > 50 | > 50 | > 50 | 3.78 | Cc1cccc(Nc2ncc(Br)c(Oc3cc(Cl)cc(Cl)c3)n2)c1 |
| 24.6 | > 50 | 36.7 | 51.2 | 38.7 | 40.2 | Cc1cccc(Nc2ncc(Br)c(Oc3cccc([N+](=O)[O-])c3)n2)c1 |
| 28.3 | 57.8 | 32.8 | 45.5 | 44 | 38.8 | CNC(=O)c1ccccc1Oc1nc(Nc2cccc(C(F)(F)F)c2)ncc1Br |
| 7.14 | 26.5 | 19.4 | 14.1 | 17.5 | 84 | CNC(=O)c1ccccc1Oc1nc(Nc2cccc(C(C)C)c2)ncc1Br |
| 13.9 | 26.8 | 29.2 | 19.4 | 15.5 | 49.3 | Cc1cccc(Nc2ncc(Br)c(Oc3cccc(F)c3)n2)c1 |

Source: ChEMBL document CHEMBL4706589, “Discovery of 5-bromo-4-phenoxy-N-phenylpyrimidin-2-amine derivatives as novel ULK1 inhibitors that block autophagy and induce apoptosis in non-small cell lung cancer” (Eur J Med Chem, 2020)
